Activity calls are given as the source filed them. No cut-off for these calls is given here.
Tests used:
HEK293 [1] = test: Growth inhibition of unstimulated HEK293 cells up to 100 uM after 72 hrs by CellTiter-Fluor assay; type: cell-based; details: human, hek293, 72 h
Procedure, shortened: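 Unstimulated HEK293 cells were plated at 3.5×10^5/well and grown for 24 h, then incubated with compound for 72 h. Viability was read with CellTiter-Fluor.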

HEK293 [2] = test: Inhibition of Wnt3a activated Wnt/beta-catenin/Axin signaling (unknown origin) expressed in HEK293 cells assessed as stabilization of Axin1 protein at 1 to 10 uM after 2 hrs by Western blot method; type: cell-based; details: Homo sapiens
Procedure, shortened: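 HEK293 cells stimulated with WNT3a were treated with compound for 2 h. Cells were lysed in 10 mM HEPES, 100 μM EDTA, 10 mM KCl, 0.5% NP40, protein was quantified by BCA, and β-catenin and Axin1 were resolved on 10% SDS-PAGE and immunoblotted.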

HEK293 [3] = test: Inhibition of Wnt/beta-catenin signaling (unknown origin) expressed in HEK293 cells harboring TCF/LEF-responsive luciferase assessed as luminescence at 20 nM measured after 24 hrs by luciferase reporter gene assay relative to control; type: cell-based; set-up: scale not given: the % may be the effect or the level left; details: Homo sapiens
Procedure, shortened: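 HEK293 cells carrying siRNA knockdown of GSK3β, Axin or CK1α (36 h transfection) were treated with or without 20 nM compound for 24 h. TCF/LEF reporter luminescence was read relative to control, mean ± S.D., n = 3.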

[4] = target: Casein kinase I isoform alpha (Homo sapiens) (UniProt P48729); test: Binding affinity to CK1alpha (unknown origin) by SPR analysis
[5] = Inhibition of Wnt/beta-catenin signaling (unknown origin) expressed in HEK293 cells harboring GSK3B siRNA after 24 hrs by luciferase reporter gene assay; type: cell-based; details: Homo sapiens, HEK293, 24 h
Homo sapiens = organism: Homo sapiens; test: Ratio of IC50 for Wnt/beta-catenin signaling (unknown origin) expressed in HEK293 cells harboring GSK3B siRNA to IC50 for Wnt/beta-catenin signaling (unknown origin) expressed in HEK293 cells harboring siRNA; type: cell-based
Mus musculus [6] = organism: Mus musculus; test: Inhibition of Wnt/beta-catenin/Axin signaling in mouse hepatocytes assessed as decrease in ACAA1A mRNA level at 5 uM by qPCR analysis; type: cell-based
Procedure, shortened: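 Normal mouse hepatocytes were treated with 5 μM compound, and lipogenic and gluconeogenic gene mRNA was measured by qPCR; mean ± S.D. of triplicates.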

Mus musculus [7] = test: Decrease in hepatic CycD1 mRNA level in high fat diet fed C57BL/6J mouse at 40 mg/kg, ip administered every 2 days for 11 weeks by qPCR analysis; type: functional, organism-based
Procedure, shortened: (§1)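 Male mice, 8 weeks old, fed a 45% kcal fat diet for 6 weeks, then dosed i.p. every 2 days in corn oil vehicle for 11 weeks. Liver mRNA of the indicated genes was quantified at sacrifice; mean ± SEM, n = 5 per group.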

Mus musculus [8] = test: Decrease in hepatic SREBP1 mRNA level in high fat diet fed C57BL/6J mouse at 40 mg/kg, ip administered every 2 days for 11 weeks by qPCR analysis; type: functional, organism-based; procedure, shortened: as §1
Mus musculus [9] = test: Decrease in hepatic FASN mRNA level in high fat diet fed C57BL/6J mouse at 40 mg/kg, ip administered every 2 days for 11 weeks by qPCR analysis; type: functional, organism-based; procedure, shortened: as §1
Mus musculus [10] = test: Decrease in hepatic ACAT2 mRNA level in high fat diet fed C57BL/6J mouse at 40 mg/kg, ip administered every 2 days for 11 weeks by qPCR analysis; type: functional, organism-based; procedure, shortened: as §1
Mus musculus [11] = test: Decrease in hepatic […] mRNA level in high fat diet fed C57BL/6J mouse at 40 mg/kg, ip administered every 2 days for 11 weeks by qPCR analysis; type: functional, organism-based; procedure, shortened: as §1
Mus musculus [12] = test: Decrease in hepatic ACC1 mRNA level in high fat diet fed C57BL/6J mouse at 40 mg/kg, ip administered every 2 days for 11 weeks by qPCR analysis; type: functional, organism-based; procedure, shortened: as §1
Mus musculus [13] = test: Effect on hepatic G6pase mRNA level in normal chow diet fed C57BL/6J mouse at 40 mg/kg, ip administered every 2 days for 11 weeks by qPCR analysis; type: ADME, organism-based; details: in vivo
Procedure, shortened: (§2)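 Male mice, 8 weeks old, kept on normal chow throughout and dosed i.p. every 2 days in corn oil vehicle for 11 weeks. Body weight gain, liver/body weight ratio, and liver mRNA of the indicated genes were measured at sacrifice; mean ± SEM, n = 5 per group where stated.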

Mus musculus [14] = test: Effect on hepatic PEPCK mRNA level in normal chow diet fed C57BL/6J mouse at 40 mg/kg, ip administered every 2 days for 11 weeks by qPCR analysis; type: ADME, organism-based; details: in vivo; procedure, shortened: as §2
Mus musculus [15] = test: Effect on hepatic GCK mRNA level in normal chow diet fed C57BL/6J mouse at 40 mg/kg, ip administered every 2 days for 11 weeks by qPCR analysis; type: ADME, organism-based; details: in vivo; procedure, shortened: as §2
Mus musculus [16] = test: Effect on hepatic ACOT4 mRNA level in normal chow diet fed C57BL/6J mouse at 40 mg/kg, ip administered every 2 days for 11 weeks by qPCR analysis; type: ADME, organism-based; details: in vivo; procedure, shortened: as §2
Mus musculus [17] = test: Decrease in liver weight adjusted by body weight gain in high fat diet fed C57BL/6J mouse at 40 mg/kg, ip administered every 2 days for 11 weeks; type: functional, organism-based
Procedure, shortened: (§3)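 Male mice, 8 weeks old, 24–27 g, given a 45% kcal fat diet for 6 weeks, then dosed i.p. every 2 days in corn oil vehicle with the diet continued. Sacrifice was about 24 h after the last dose. Liver was examined by H&E. Liver and serum triglyceride were measured by kit. Serum chemistry was included, and liver/body weight ratio was calculated.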

Mus musculus [18] = test: Decrease in hepatic triglyceride content in high fat diet fed C57BL/6J mouse at 40 mg/kg, ip administered every 2 days for 11 weeks; type: functional, organism-based; procedure, shortened: as §3
[19] = Toxicity in high fat diet fed C57BL/6J mouse assessed as serum total bilirubin level at 40 mg/kg, ip administered every 2 days for 11 weeks (reference value: 0.2 mg/dl); type: organism-based; details: in vivo
[20] = Toxicity in high fat diet fed C57BL/6J mouse assessed as serum creatinine level at 40 mg/kg, ip administered every 2 days for 11 weeks by Jaffe's reaction analysis (reference value: 0.3 +/- 0.02 mg/dl); type: organism-based; details: in vivo
[21] = Toxicity in high fat diet fed C57BL/6J mouse assessed as serum triglyceride level at 40 mg/kg, ip administered every 2 days for 11 weeks (reference value: 93.5 +/- 12.1 mg/dl); type: organism-based; details: in vivo
[22] = Toxicity in high fat diet fed C57BL/6J mouse assessed as serum uric acid level at 40 mg/kg, ip administered every 2 days for 11 weeks (reference value: 6.3 +/- 0.5 mg/dl); type: organism-based; details: in vivo
[23] = Toxicity in normal chow diet fed C57BL/6J mouse assessed as serum total bilirubin level at 40 mg/kg, ip administered every 2 days for 11 weeks (reference value: 0.2 mg/dl); type: organism-based; details: in vivo
[24] = Toxicity in normal chow diet fed C57BL/6J mouse assessed as serum cholesterol level at 40 mg/kg, ip administered every 2 days for 11 weeks (reference value: 183 +/- 16.6 mg/dl); type: organism-based; details: in vivo
[25] = Toxicity in normal chow diet fed C57BL/6J mouse assessed as serum LDH level at 40 mg/kg, ip administered every 2 days for 11 weeks (reference value: 324 +/- 63.5 U/L); type: organism-based; details: in vivo
[26] = Toxicity in normal chow diet fed C57BL/6J mouse assessed as serum uric acid level at 40 mg/kg, ip administered every 2 days for 11 weeks (reference value: 4 +/- 0.2 mg/dl); type: organism-based; details: in vivo

Sequence of Casein kinase I isoform alpha (Homo sapiens) (P48729 2-337 limits assumed): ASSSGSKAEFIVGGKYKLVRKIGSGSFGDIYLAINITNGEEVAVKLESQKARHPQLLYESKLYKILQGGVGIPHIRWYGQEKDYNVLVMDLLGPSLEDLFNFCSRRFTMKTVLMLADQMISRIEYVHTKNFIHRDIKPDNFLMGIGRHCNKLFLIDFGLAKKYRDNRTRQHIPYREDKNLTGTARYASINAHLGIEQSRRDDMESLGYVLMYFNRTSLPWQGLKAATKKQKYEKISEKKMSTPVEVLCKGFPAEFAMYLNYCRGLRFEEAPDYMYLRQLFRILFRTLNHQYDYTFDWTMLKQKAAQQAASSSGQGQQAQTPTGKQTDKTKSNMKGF

Activity [4]: inactive
IC50 [5]: 34 nM
Compound: Cc1ccccc1-n1nnc(C(=O)Nc2ccc3ccccc3n2)c1C
growth inhibition (GI) (HEK293 [1]): Non-Toxic
inhibition (HEK293 [2]): Active
Activity (HEK293 [3]): 40%
Ratio IC50 (Homo sapiens): 1.7
inhibition (Mus musculus [6]): Active
Activity (Mus musculus [7]): Active
Activity (Mus musculus [8]): Active
Activity (Mus musculus [9]): Active
Activity (Mus musculus [10]): Active
Activity (Mus musculus [11]): Active
Activity (Mus musculus [12]): Active
Activity (Mus musculus [13]): Non-Toxic
Activity (Mus musculus [14]): Non-Toxic
Activity (Mus musculus [15]): Non-Toxic
Activity (Mus musculus [16]): Non-Toxic
Activity (Mus musculus [17]): Active
Activity (Mus musculus [18]): Active
Activity [19]: 0.2 mg/dL
Activity [20]: 0.2 mg/dL
Activity [21]: 85.3 mg/dL
Activity [22]: 4.8 mg/dL
Activity [23]: 0.2 mg/dL
Activity [24]: 194 mg/dL
Activity [25]: 190 U/L
Activity [26]: 3.8 mg/dL

From ChEMBL document CHEMBL4371095, “Triazole-Based Inhibitors of the Wnt/β-Catenin Signaling Pathway Improve Glucose and Lipid Metabolisms in Diet-Induced Obese Mice” (J Med Chem, 2019)
